From ChEMBL document CHEMBL1149678, “Synthesis and structure-activity relationship of RXR antagonists based on the diazepinylbenzoic acid structure” (Bioorg Med Chem Lett, 2007) come the findings set out here.

The target of data set [1] is T1, Retinoic acid receptor RXR-alpha (Homo sapiens, UniProt P19793).
T1 sequence (P19793 whole entry): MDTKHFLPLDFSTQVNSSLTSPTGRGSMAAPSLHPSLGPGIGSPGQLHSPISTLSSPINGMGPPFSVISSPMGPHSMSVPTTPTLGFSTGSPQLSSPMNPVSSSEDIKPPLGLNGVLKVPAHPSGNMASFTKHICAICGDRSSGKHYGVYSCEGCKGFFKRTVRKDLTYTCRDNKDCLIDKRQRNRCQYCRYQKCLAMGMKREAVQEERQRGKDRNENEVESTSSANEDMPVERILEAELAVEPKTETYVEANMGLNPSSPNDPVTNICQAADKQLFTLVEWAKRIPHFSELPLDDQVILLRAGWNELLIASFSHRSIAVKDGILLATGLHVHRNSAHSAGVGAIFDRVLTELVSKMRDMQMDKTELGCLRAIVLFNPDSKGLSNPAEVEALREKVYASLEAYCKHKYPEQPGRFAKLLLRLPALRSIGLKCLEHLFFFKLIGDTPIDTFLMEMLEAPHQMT
In words: Antagonist activity at human RXRalpha expressed in […] cells assessed as inhibition of LG-100268-induced transactivation. In kind it is functional, cell-based, HEK293.

Data set [2] deals with T1, Retinoic acid receptor RXR-alpha. The experiment in a line: Antagonist activity at human RXRalpha expressed in […] cells assessed as inhibition of 9-cis-retinoic acid-induced transactivation. In kind it is functional, cell-based, HEK293.
Data set [3] in a line: Plasma clearance in rat at 1 mg/kg, iv. On the set-up: dose 1 mg/kg, route intravenous. In kind it is ADME, organism-based. In outline: (§1)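 Rats given the compound as a 1 mg/kg intravenous bolus or 3 mg/kg perorally as a suspension. Blood was sampled at various time points up to 24 h, and parent compound levels were measured by LC/MS. Clearance, terminal half-life and steady-state volume of distribution come from the iv profile, Cmax and tmax from the po profile, and bioavailability from comparing iv and po dosing.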

The nature of data set [4]: Terminal elimination half life in rat at 1 mg/kg, iv. Particulars: in vivo. In kind it is ADME, organism-based. On the set-up: dose 1 mg/kg, route intravenous. In outline:
as §1

The nature of data set [5]: Volume of distribution at steady state in rat at 1 mg/kg, iv. It counts as ADME, organism-based. On the set-up: dose 1 mg/kg, route intravenous. Particulars: in vivo, read-out: Vdss. In outline:
as §1

Data set [6] can be described thus: Tmax in rat at 3 mg/kg, po. In kind it is ADME, organism-based. On the set-up: dose 3 mg/kg, route oral. Particulars: in vivo. In outline: as §1
A short description of data set [7]: Cmax in rat at 3 mg/kg, po. Particulars: in vivo. In kind it is ADME, organism-based. On the set-up: dose 3 mg/kg, route oral. In outline:
as §1

The nature of data set [8]: Bioavailability in rat at 1 mg/kg, iv and 3 mg/kg, po. In kind it is ADME, organism-based. Particulars: in vivo. In outline:
as §1

Broadly, the IC50 is the point on the concentration scale where inhibition reaches its midpoint. What is called clearance is the volume of plasma or blood freed of the substance per unit of time. Read a low clearance as a low capacity for elimination. A word on the half-life: it is how long it takes for the measured level to halve. As a reminder, the Tmax is the time from dosing to the highest level. Broadly, the Cmax is the peak of the concentration-time curve. What is called bioavailability is the share of a dose that reaches the circulation, judged against a reference dose that is usually intravenous.

Regarding `CCCN1c2ccc(NS(=O)(=O)c3cccc(C(F)(F)F)c3)cc2N=C(c2ccc(C(=O)O)cc2)c2cc3c(cc21)C(C)(C)CCC3(C)C`, the 50% inhibitory concentration (IC50) in data set [1] amounted to 0.19 µM; in data set [2] it was 0.076 µM. Also, the clearance in data set [3] is 0.4 L/h/kg. The compound further gave a half-life in data set [4] of 1.8 h. For the same compound, the Vd in data set [5] amounted to 1.1 L/kg. In addition, in data set [6], the time of peak concentration (Tmax) turned out to be 4 h. Besides, in data set [7], the Cmax is 0.519 µM. In addition, the bioavailability in data set [8] came out at 21%.
In the case of `CCN1c2ccc(NS(=O)(=O)c3cccc(C(F)(F)F)c3)cc2N=C(c2ccc(C(=O)O)cc2)c2cc3c(cc21)C(C)(C)CCC3(C)C`, the half-maximal inhibitory concentration (IC50) in data set [1] came to 0.16 µM; in data set [2], 0.095 µM. Besides, in data set [3], the clearance is 0.5 L/h/kg. The half-life in data set [4] was 2.1 h. In addition, the Vd in data set [5] was found to be 1.2 L/kg. The Tmax in data set [6] amounted to 4.7 h. In data set [7], this compound had a peak concentration (Cmax) of 0.468 µM. In data set [8], this compound gave a bioavailability of 36%.
